Data reported in ChEMBL document CHEMBL1629691, “Intrapulmonary pharmacokinetics and pharmacodynamics of micafungin in adult lung transplant patients” (Antimicrob Agents Chemother, 2010).
Numbered stars: 1 amine (or outer) side, 2 acyl side, 3 side chain; on linkers, the order of the positions; unused ones are H or OH. Bridge positions count the residues as written; N and C are the ends. Square brackets hold non-standard residues; d marks the D form. Peptide text beside a SMILES is read from it. * marks the point of attachment. hTyr(3S-OH,4S-OH,3'-OSO3H) = N[C@H](C(=O)O)[C@H](O)[C@@H](O)c1ccc(O)c(OS(=O)(=O)O)c1; Orn(4R-OH,5R-OH) = O=C([C@H](C[C@@H](O)[C@@H](O)N[*:3])N[*:1])[*:2]; Pro(3S-OH,4S-Me) = C[C@H]1CN[C@H](C(=O)O)[C@H]1O; X1 = CCCCCOc1ccc(-c2cc(-c3ccc(C(=O)*)cc3)no2)cc1; Gln(3R-OH) = NC(=O)C[C@@H](O)[C@H](N)C(=O)O; Hyp = O=C(O)[C@@H]1C[C@@H](O)CN1

What was measured:
[1] = Drug level in epithelial lining fluid of lung transplant recipient invasive aspergillosis patient at 150 mg, iv QD for 4 consecutive days measured after 5 hrs post last dose by HPLC; type: ADME, organism-based; details: human, read-out: Drug uptake
Summary of the method: (§1)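 150-mg IV micafungin, then bronchoscopy with BAL (20-ml saline aliquots) at the stated time after the dose. Blood was drawn in heparin at the same time. The BAL fluid was spun at 400 × g for 5 min at 4°C; supernatant and cell pellet were frozen at −80°C. Micafungin was measured by solid-phase extraction and C8 HPLC with UV detection at 271.5 nm, using anidulafungin as internal standard.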

[2] = Drug level in lung transplant recipient invasive aspergillosis patient epithelial lining fluid at 150 mg, iv QD for 4 consecutive days measured after 18 hrs post last dose by HPLC; type: ADME, organism-based; details: human, read-out: Drug uptake; summary of the method: as §1
[3] = Drug level in lung transplant recipient invasive aspergillosis patient plasma at 150 mg, iv measured after 5 hrs post last dose by HPLC; details: human, read-out: Drug uptake
[4] = Drug level in lung transplant recipient invasive aspergillosis patient plasma at 150 mg, iv QD for 4 consecutive days measured after 3 hrs post last dose by HPLC; type: ADME, organism-based; details: human, read-out: Drug uptake; summary of the method: as §1
[5] = Ratio of Cmax in lung transplant recipient invasive aspergillosis patient epithelial lining fluid to MIC90 for Aspergillus fumigatus; type: functional
[6] = Ratio of drug level in epithelial lining fluid to plasma in lung transplant recipient invasive aspergillosis patient at 150 mg, iv QD for 4 consecutive days measured after 18 hrs post last dose; type: ADME, organism-based; details: human
[7] = Drug level in lung transplant recipient invasive aspergillosis patient plasma at 150 mg, iv QD for 4 consecutive days measured after 5 hrs post last dose by HPLC; type: ADME, organism-based; details: human, read-out: Drug uptake; summary of the method: as §1
[8] = Tmax in alveolar cells of lung transplant recipient invasive aspergillosis patient at 150 mg, iv QD for 4 consecutive days by HPLC; type: ADME, organism-based, Pneumocyte; details: human
Summary of the method: (§2)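 150-mg IV dose; BAL at 3, 5, 8, 18 or 24 h after the dose, about 4 subjects per time group. Plasma, ELF and alveolar cell drug was measured by reversed-phase HPLC with UV detection. Values were averaged per time point. Cmax is the highest mean over the five groups; Tmax is the mean dose-to-BAL time of that group.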

[9] = Elimination half life in lung transplant recipient invasive aspergillosis patient at 150 mg, iv QD for 4 consecutive days by HPLC; type: ADME, organism-based; details: human, in vivo, read-out: beta t1/2 (converted)
Summary of the method: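 Plasma micafungin was measured by HPLC after a 150-mg IV dose in lung transplant recipients. The terminal-phase half-life was derived by model-independent (noncompartmental) analysis of plasma concentrations.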

[10] = tested on: Homo sapiens; assay: Hepatotoxicity in lung transplant recipient invasive aspergillosis patient assessed as serum creatinine level at 150 mg, iv QD for 4 consecutive days measured post last dose; type: toxicity, organism-based; details: in vivo
Summary of the method: (§3)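 Serum creatinine, AST, ALT and total bilirubin were recorded from routine clinical laboratory tests before enrolment and again after BAL, at a mean of 10.7 days after infusion.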

[11] = Ratio of drug level in alveolar cell to plasma of lung transplant recipient invasive aspergillosis patient at 150 mg, iv QD for 4 consecutive days measured after 18 hrs post last dose; type: ADME, organism-based, Pneumocyte; details: human, alveolar cells / plasma
[12] = Drug level in lung transplant recipient invasive aspergillosis patient plasma at 150 mg, iv QD for 4 consecutive days measured after 24 hrs post last dose by HPLC; type: ADME, organism-based; details: human, read-out: Drug uptake; summary of the method: as §1
[13] = AUC (0 to 24 hrs) in epithelial lining fluid of lung transplant recipient invasive aspergillosis patient plasma at 150 mg, iv administered as single dose; type: ADME, organism-based; set-up: time < 24 hr, dose 150 mg, route intravenous; details: human
Summary of the method: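 Single 150-mg IV dose in adult lung transplant recipients. Plasma, ELF (epithelial lining fluid) and alveolar cell concentrations were measured by HPLC at the time of bronchoscopy. AUC0-24 came from a population model: a linear four-compartment model fit to all compartments, with the plasma two-compartment model used for the plasma profile.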

[14] = Clearance in lung transplant recipient invasive aspergillosis patient at 150 mg, iv QD for 4 consecutive days by HPLC; type: ADME, organism-based; details: human, in vivo
[15] = Drug level in alveolar cells of lung transplant recipient invasive aspergillosis patient at 150 mg, iv QD for 4 consecutive days measured after 5 hrs post last dose by HPLC; type: ADME, organism-based, Pneumocyte; details: human, read-out: Drug uptake; summary of the method: as §1
[16] = Ratio of drug level in epithelial lining fluid to plasma in lung transplant recipient invasive aspergillosis patient at 150 mg, iv QD for 4 consecutive days measured after 24 hrs post last dose; type: ADME, organism-based; details: human
[17] = tested on: Homo sapiens; assay: Hepatotoxicity in lung transplant recipient invasive aspergillosis patient assessed as serum AST level at 150 mg, iv QD for 4 consecutive days measured post last dose; type: toxicity, organism-based; details: in vivo; summary of the method: as §3
[18] = Drug level in epithelial lining fluid of lung transplant recipient invasive aspergillosis patient at 150 mg, iv single dose measured after 5 hrs post dose by HPLC; details: human, read-out: Drug uptake
[19] = Cmax in epithelial lining fluid of lung transplant recipient invasive aspergillosis patient at 150 mg, iv QD for 4 consecutive days by HPLC; type: ADME, organism-based; set-up: dose 150 mg, route intravenous; details: human; summary of the method: as §2
[20] = Drug level in epithelial lining fluid of lung transplant recipient invasive aspergillosis patient at 150 mg, iv QD for 4 consecutive days measured after 3 hrs post last dose by HPLC; type: ADME, organism-based; details: human, read-out: Drug uptake; summary of the method: as §1
[21] = Ratio of fCmax in lung transplant recipient invasive aspergillosis patient plasma to MIC90 for Aspergillus fumigatus; type: functional
[22] = Ratio of drug level in epithelial lining fluid to plasma in lung transplant recipient invasive aspergillosis patient at 150 mg, iv QD for 4 consecutive days measured after 8 hrs post last dose; type: ADME, organism-based; details: human
[23] = Ratio of drug level in alveolar cell to plasma of lung transplant recipient invasive aspergillosis patient at 150 mg, iv QD for 4 consecutive days measured after 3 hrs post last dose; type: ADME, organism-based, Pneumocyte; details: human, alveolar cells / plasma
[24] = tested on: Homo sapiens; assay: Hepatotoxicity in lung transplant recipient invasive aspergillosis patient assessed as total bilirubin level at 150 mg, iv QD for 4 consecutive days measured post last dose; type: toxicity, organism-based; details: in vivo; summary of the method: as §3
[25] = Ratio of AUC (0 to 24 hrs) in lung transplant recipient invasive aspergillosis patient alveolar cell to MIC90 for Aspergillus fumigatus; type: functional, Pneumocyte
[26] = Tmax in lung transplant recipient invasive aspergillosis patient plasma at 150 mg, iv QD for 4 consecutive days by HPLC; type: ADME, organism-based; details: human; summary of the method: as §2

CCCCCOc1ccc(-c2cc(-c3ccc(C(=O)N[C@H]4C[C@@H](O)[C@@H](O)NC(=O)[C@@H]5[C@@H](O)[C@@H](C)CN5C(=O)[C@H]([C@H](O)CC(N)=O)NC(=O)[C@H]([C@H](O)[C@@H](O)c5ccc(O)c(OS(=O)(=O)O)c5)NC(=O)[C@@H]5C[C@@H](O)CN5C(=O)[C@H]([C@@H](C)O)NC4=O)cc3)no2)cc1 [MICAFUNGIN] (X1-[Orn(4R-OH,5R-OH)]T[Hyp][hTyr(3S-OH,4S-OH,3'-OSO3H)][Gln(3R-OH)][Pro(3S-OH,4S-Me)]; lactam 1-C)
concentration at 5 h [1]: 690 ng/mL
concentration at 18 h [2]: 80 ng/mL
concentration at 5 h [3]: 4810 ng/mL
concentration at 3 h [4]: 4930 ng/mL
Ratio [5]: 88.5
Kp at 18 h [6]: 0.04
concentration at 5 h [7]: 5380 ng/mL
Tmax [8]: 17.9 h
half-life [9]: 12.1 h
Activity [10]: 1.11 mg/dL
Kp at 18 h [11]: 7.62
concentration at 24 h [12]: 1570 ng/mL
AUC(0-t) at 24 h [13]: 14400 ng·h/mL
clearance [14]: 21.8 mL/min
concentration at 5 h [15]: 53300 ng/mL
Kp at 24 h [16]: 1.1
Activity [17]: 28.6 IU/L
concentration at 5 h [18]: 710 ng/mL
Cmax [19]: 1380 ng/mL
concentration at 3 h [20]: 40 ng/mL
Ratio [21]: 3.2
Kp at 8 h [22]: 0.01
Kp at 3 h [23]: 1.53
Activity [24]: 0.74 mg/dL
Ratio [25]: 13340
Tmax [26]: 4 h
